Laboratory results published in ChEMBL document CHEMBL3797085, “Structure-Based Design and Synthesis of Novel Inhibitors Targeting HDAC8 from Schistosoma mansoni for the Treatment of Schistosomiasis” (J Med Chem, 2016).

Columns and labels:
Histone deacetylase 1 = Histone deacetylase 1 (Homo sapiens, UniProt Q13547); test: Inhibition of recombinant human HDAC1 using Cbz-(Ac)Lys-AMC as substrate preincubated for 90 mins followed by trypsin addition measured after 20 mins by fluorescence assay
Schistosoma mansoni [1] = test: Antiparasitic activity against schistosomula stage of Schistosoma mansoni assessed as parasite viability at 20 uM after 48 hrs by Alamar Blue assay relative to control; type: functional
Outline: (§1)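 Mechanically transformed S. mansoni schistosomula, 100 per well, in Medium 199 with 10% FCS, penicillin, streptomycin and rifampicin, held 3 h at 37°C/5% CO2 before use. […] Resazurin added at 48 h; fluorescence (ex 530/em 590 nm) read 24 h later, corrected for drug-medium background. Ethanol-killed larvae as dead control. Triplicate wells, two biological replicates.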

Histone deacetylase 8 [2] = target: T1, Histone deacetylase 8 (Schistosoma mansoni, UniProt A5H660); test: Inhibition of recombinant Schistosoma mansoni HDAC8 expressed in Escherichia coli using Fluor de Lys as substrate preincubated for 90 mins followed by BML-KI176 addition measured after 45 mins by fluorescence assay
T1 sequence (A5H660 whole entry): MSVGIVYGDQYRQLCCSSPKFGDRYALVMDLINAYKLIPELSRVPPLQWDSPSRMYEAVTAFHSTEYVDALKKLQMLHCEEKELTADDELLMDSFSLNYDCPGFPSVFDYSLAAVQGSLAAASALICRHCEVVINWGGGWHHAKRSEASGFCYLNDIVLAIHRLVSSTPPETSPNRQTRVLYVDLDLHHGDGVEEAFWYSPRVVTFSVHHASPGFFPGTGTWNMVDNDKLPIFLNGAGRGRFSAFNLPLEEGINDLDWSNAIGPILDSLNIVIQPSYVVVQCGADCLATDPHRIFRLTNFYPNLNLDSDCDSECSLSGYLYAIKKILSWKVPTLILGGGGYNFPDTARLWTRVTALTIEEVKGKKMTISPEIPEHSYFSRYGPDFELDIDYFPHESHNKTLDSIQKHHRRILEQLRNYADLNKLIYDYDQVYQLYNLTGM
Outline: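 smHDAC8 produced in E. coli. Fluor de Lys kit: compound, Fluor de Lys-HDAC8 substrate (50 µM) and enzyme incubated 90 min at 37°C, then Developer II for 45 min at 30°C. Reaction stopped with trichostatin A (2 µM). Fluorescence read at ex 390/em 460 nm. IC50 given as mean ± S.E.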

[3] = target: T2, Protein deacetylase HDAC6 (Homo sapiens, UniProt Q9UBN7); test: Inhibition of recombinant human HDAC6 using Cbz-(Ac)Lys-AMC as substrate preincubated for 90 mins followed by trypsin addition measured after 20 mins by fluorescence assay
T2 sequence (Q9UBN7 whole entry): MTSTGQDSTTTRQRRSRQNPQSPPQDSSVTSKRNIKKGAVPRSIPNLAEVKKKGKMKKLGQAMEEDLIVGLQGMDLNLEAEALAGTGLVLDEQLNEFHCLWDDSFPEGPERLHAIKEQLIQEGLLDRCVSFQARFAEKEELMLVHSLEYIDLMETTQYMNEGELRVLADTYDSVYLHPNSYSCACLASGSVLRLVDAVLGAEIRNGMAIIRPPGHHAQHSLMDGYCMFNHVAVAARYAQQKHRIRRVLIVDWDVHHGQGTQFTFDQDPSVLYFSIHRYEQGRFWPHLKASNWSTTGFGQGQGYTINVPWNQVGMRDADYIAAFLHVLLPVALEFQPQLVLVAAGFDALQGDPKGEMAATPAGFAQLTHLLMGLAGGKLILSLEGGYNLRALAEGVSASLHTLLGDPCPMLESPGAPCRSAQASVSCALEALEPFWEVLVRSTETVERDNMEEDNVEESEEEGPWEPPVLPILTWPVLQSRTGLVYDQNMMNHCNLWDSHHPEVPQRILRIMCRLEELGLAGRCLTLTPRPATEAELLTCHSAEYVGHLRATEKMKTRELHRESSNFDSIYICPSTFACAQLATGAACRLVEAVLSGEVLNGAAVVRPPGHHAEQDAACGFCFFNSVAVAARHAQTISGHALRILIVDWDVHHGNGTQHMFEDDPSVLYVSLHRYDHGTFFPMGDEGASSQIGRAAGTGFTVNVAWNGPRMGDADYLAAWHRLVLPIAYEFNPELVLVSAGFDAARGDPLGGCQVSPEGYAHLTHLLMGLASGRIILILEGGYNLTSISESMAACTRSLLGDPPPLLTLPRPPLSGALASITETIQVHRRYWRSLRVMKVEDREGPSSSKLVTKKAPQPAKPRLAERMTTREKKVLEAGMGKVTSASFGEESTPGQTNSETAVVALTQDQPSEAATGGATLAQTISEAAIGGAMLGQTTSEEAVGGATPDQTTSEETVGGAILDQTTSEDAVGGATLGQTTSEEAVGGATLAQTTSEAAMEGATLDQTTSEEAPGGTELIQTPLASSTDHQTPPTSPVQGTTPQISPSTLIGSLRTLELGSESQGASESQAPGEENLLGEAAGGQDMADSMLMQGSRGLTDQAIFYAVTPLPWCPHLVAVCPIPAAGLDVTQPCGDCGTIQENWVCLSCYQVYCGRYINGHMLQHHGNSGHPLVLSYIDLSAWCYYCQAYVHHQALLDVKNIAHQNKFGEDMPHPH

Schistosoma mansoni [4] = test: Antiparasitic activity against schistosomula stage of Schistosoma mansoni assessed as parasite viability at 10 uM after 48 hrs by Alamar Blue assay relative to control; type: functional; outline: as §1
[5] = Cytotoxicity against HEK293 cells assessed as cell viability at 50 uM after 24 hrs by Alamar Blue assay relative to control; type: cell-based; conditions: human, read-out: Activity
Outline: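 AlamarBlue added after 24 h, incubated a further 21 h; resorufin fluorescence ex 560/em 590 nm. Triplicates; viability relative to untreated cells; daunorubicin positive control.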

Histone deacetylase 8 [6] = target: T3, Histone deacetylase 8 (Homo sapiens, UniProt Q9BY41); test: Inhibition of recombinant human HDAC8 using Fluor de Lys as substrate preincubated for 90 mins followed by BML-KI176 addition measured after 45 mins by fluorescence assay
T3 sequence (Q9BY41 whole entry): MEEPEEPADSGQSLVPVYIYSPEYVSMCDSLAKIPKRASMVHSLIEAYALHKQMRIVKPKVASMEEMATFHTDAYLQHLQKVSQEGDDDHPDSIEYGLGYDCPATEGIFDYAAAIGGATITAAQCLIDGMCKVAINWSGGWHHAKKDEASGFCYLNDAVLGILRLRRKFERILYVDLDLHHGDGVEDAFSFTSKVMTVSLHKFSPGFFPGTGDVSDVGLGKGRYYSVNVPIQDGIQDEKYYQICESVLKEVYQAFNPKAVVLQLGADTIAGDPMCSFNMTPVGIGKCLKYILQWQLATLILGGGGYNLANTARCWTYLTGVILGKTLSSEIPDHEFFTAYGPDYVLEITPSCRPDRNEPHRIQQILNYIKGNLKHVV

Sequence of Histone deacetylase 1 (Q13547 whole entry): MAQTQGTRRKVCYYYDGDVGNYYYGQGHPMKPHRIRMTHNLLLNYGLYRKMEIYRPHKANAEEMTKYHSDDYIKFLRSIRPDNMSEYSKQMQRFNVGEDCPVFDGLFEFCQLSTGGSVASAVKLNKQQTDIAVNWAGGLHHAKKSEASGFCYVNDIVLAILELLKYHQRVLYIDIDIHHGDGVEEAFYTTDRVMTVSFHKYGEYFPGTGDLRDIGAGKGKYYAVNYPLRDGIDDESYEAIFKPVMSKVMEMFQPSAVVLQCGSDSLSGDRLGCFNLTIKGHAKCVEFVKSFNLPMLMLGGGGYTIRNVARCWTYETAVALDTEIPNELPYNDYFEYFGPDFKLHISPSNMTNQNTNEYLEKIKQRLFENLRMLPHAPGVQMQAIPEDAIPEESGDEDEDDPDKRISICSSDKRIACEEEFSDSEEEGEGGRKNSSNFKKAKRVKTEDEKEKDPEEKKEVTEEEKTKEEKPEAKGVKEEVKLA

With `Cc1ccc(C(=O)NO)cc1NC(=O)c1ccccc1` the IC50 (Histone deacetylase 1; read-out: IC50) was 8.4 µM, the Activity (Schistosoma mansoni [1]) was 72.4% and the IC50 (Histone deacetylase 8 [2]; read-out: IC50) was 116 nM. It also gave an IC50 ([3]; read-out: IC50) of 900 nM, an Activity (Schistosoma mansoni [4]) of 82.9% and a viability at 24 h, 50 µM [5] of 71.2%. The IC50 (Histone deacetylase 8 [6]; read-out: IC50) was 204 nM.

Molecule `COc1ccc(C(=O)Nc2cc(C(=O)NO)ccc2Cl)cc1` has an IC50 (Histone deacetylase 1; read-out: IC50) of 4.1 µM, an Activity (Schistosoma mansoni [1]) of 60.7% and an IC50 (Histone deacetylase 8 [2]; read-out: IC50) of 147 nM. The IC50 ([3]; read-out: IC50) was 130 nM, the Activity (Schistosoma mansoni [4]) was 63.2% and the viability at 24 h, 50 µM [5] was 62.5%. The IC50 (Histone deacetylase 8 [6]; read-out: IC50) was 236 nM.

Work on `O=C(NO)c1ccc(Cl)c(NC(=O)c2ccc(Cl)cc2)c1` yielded an IC50 (Histone deacetylase 1; read-out: IC50) of 3.8 µM, an Activity (Schistosoma mansoni [1]) of 49.3% and an IC50 (Histone deacetylase 8 [2]; read-out: IC50) of 235 nM. For the same molecule, the IC50 ([3]; read-out: IC50) was 90 nM, the Activity (Schistosoma mansoni [4]) was 71.8% and the viability at 24 h, 50 µM [5] was 81.6%. The IC50 (Histone deacetylase 8 [6]; read-out: IC50) was 292 nM.

Work on `COc1ccc(C(=O)NO)cc1NC(=O)c1ccccc1` yielded an IC50 (Histone deacetylase 1; read-out: IC50) of 2.3 µM, an Activity (Schistosoma mansoni [1]) of 74.8% and an IC50 (Histone deacetylase 8 [2]; read-out: IC50) of 190 nM. The IC50 ([3]; read-out: IC50) was 2500 nM, the Activity (Schistosoma mansoni [4]) was 77.4% and the viability at 24 h, 50 µM [5] was 67.3%. The IC50 (Histone deacetylase 8 [6]; read-out: IC50) was 88.3 nM.

In the case of `O=C(NO)c1ccc(C(F)(F)F)c(NC(=O)c2ccccc2)c1`, the IC50 (Histone deacetylase 1; read-out: IC50) is reported as 2.4 µM, the Activity (Schistosoma mansoni [1]) is reported as 77.4% and the IC50 (Histone deacetylase 8 [2]; read-out: IC50) is reported as 140 nM. For the same molecule, the IC50 ([3]; read-out: IC50) was 140 nM, the Activity (Schistosoma mansoni [4]) was 99.9% and the viability at 24 h, 50 µM [5] was 96%. For the same molecule, the IC50 (Histone deacetylase 8 [6]; read-out: IC50) was 342 nM.

`O=C(NO)c1cccc(N(Cc2ccccc2)Cc2ccccc2)c1` showed an IC50 (Histone deacetylase 1; read-out: IC50) of 42.3 µM, an Activity (Schistosoma mansoni [1]) of 74.6% and an IC50 (Histone deacetylase 8 [2]; read-out: IC50) of 9290 nM. The IC50 ([3]; read-out: IC50) was 8600 nM, the Activity (Schistosoma mansoni [4]) was 77.9% and the viability at 24 h, 50 µM [5] was 7.7%. It also gave an IC50 (Histone deacetylase 8 [6]; read-out: IC50) of 2190 nM.

With `COc1ccc(C(=O)NO)cc1NC(=O)c1ccc(Cl)cc1` the IC50 (Histone deacetylase 1; read-out: IC50) was 2.9 µM, the IC50 (Histone deacetylase 8 [2]; read-out: IC50) was 146 nM and the IC50 ([3]; read-out: IC50) was 900 nM. For the same molecule, the viability at 24 h, 50 µM [5] was 92.6% and the IC50 (Histone deacetylase 8 [6]; read-out: IC50) was 240 nM.

Molecule `COc1ccc(C(=O)Nc2cc(C(=O)NO)ccc2OC)cc1` has an IC50 (Histone deacetylase 1; read-out: IC50) of 2.6 µM, an Activity (Schistosoma mansoni [1]) of 64.6% and an IC50 (Histone deacetylase 8 [2]; read-out: IC50) of 106 nM. The IC50 ([3]; read-out: IC50) was 400 nM, the Activity (Schistosoma mansoni [4]) was 74.6% and the viability at 24 h, 50 µM [5] was 61.9%. It also gave an IC50 (Histone deacetylase 8 [6]; read-out: IC50) of 77.1 nM.

For `COc1ccc(C(=O)NO)cc1NC(=O)c1ccc(Cl)cc1Cl`, the IC50 (Histone deacetylase 1; read-out: IC50) was 13 µM, the Activity (Schistosoma mansoni [1]) was 50.7% and the IC50 (Histone deacetylase 8 [2]; read-out: IC50) was 122 nM. It also gave an IC50 ([3]; read-out: IC50) of 2300 nM, an Activity (Schistosoma mansoni [4]) of 77.8% and a viability at 24 h, 50 µM [5] of 95.1%. The IC50 (Histone deacetylase 8 [6]; read-out: IC50) was 548 nM.

`CC(C)Oc1ccc(C(=O)NO)cc1NC(=O)c1ccccc1` showed an IC50 (Histone deacetylase 1; read-out: IC50) of 3.6 µM, an Activity (Schistosoma mansoni [1]) of 68.7% and an IC50 (Histone deacetylase 8 [2]; read-out: IC50) of 220 nM. It also gave an IC50 ([3]; read-out: IC50) of 2600 nM, an Activity (Schistosoma mansoni [4]) of 75% and a viability at 24 h, 50 µM [5] of 129%. The IC50 (Histone deacetylase 8 [6]; read-out: IC50) was 29 nM.

`O=C(NO)c1ccc2ccccc2n1` showed an IC50 (Histone deacetylase 8 [2]; read-out: IC50) of 8200 nM, an Activity (Schistosoma mansoni [4]) of 95.6% and a viability at 24 h, 50 µM [5] of 73.3%. For the same molecule, the IC50 (Histone deacetylase 8 [6]; read-out: IC50) was 582 nM.

`O=C(NO)c1ccc(Cl)c(NC(=O)c2cccc(Oc3ccccc3)c2)c1` gave an IC50 (Histone deacetylase 1; read-out: IC50) of 6.4 µM, an Activity (Schistosoma mansoni [1]) of 55% and an IC50 (Histone deacetylase 8 [2]; read-out: IC50) of 396 nM. It also gave an IC50 ([3]; read-out: IC50) of 300 nM, an Activity (Schistosoma mansoni [4]) of 62.9% and a viability at 24 h, 50 µM [5] of 62%. The IC50 (Histone deacetylase 8 [6]; read-out: IC50) was 449 nM.

`COc1ccc(C(=O)NO)cc1OCc1ccccc1` showed an IC50 (Histone deacetylase 8 [2]; read-out: IC50) of 268 nM.

For `COc1ccc(C(=O)O)cc1NC(=O)c1ccc(-c2ccccc2)cc1`, the IC50 (Histone deacetylase 1) was “Not Active”, the IC50 (Histone deacetylase 8 [2]) was “Not Active” and the IC50 [3] was “Not Active”. The IC50 (Histone deacetylase 8 [6]) was “Not Active”.
